The text below walks through data of ChEMBL document CHEMBL1137090, “Heterocyclic bis-cations as starting hits for design of inhibitors of the bifunctional enzyme histidine-containing protein kinase/phosphatase from Bacillus subtilis” (J Med Chem, 2004).

Assay [1] in a line: Effective concentration for inhibition of […] in kinase assay along with ADP. More on the design: species or system Bacillus subtilis. The essentials: (§1)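 Kinase reaction, 37 °C 10 min: 100 nM HPrK/P(Trx-His6-S-tag), 10 µM HPr(His)6 or Crh(His)6, 0.5 mM [γ-32P]ATP, 2 mM FBP, 0.1% BSA, pH 8 Tris. ADP given alone or combined with inhibitor at a fixed concentration ratio; ≥13 conditions in triplicate. Phosphate retained on P81 paper is counted. EC50 and Hill coefficient fitted by nonlinear regression.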

A short description of assay [2]: Effective concentration for inhibition of […] in phosphatase assay. More on the design: species or system Bacillus subtilis. The method in brief: (§2)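 Substrates HPr(His)6 or Crh(His)6 (8 µM final) are first fully phosphorylated by HPrK/P with [γ-32P]ATP and FBP, pH 8, 37 °C. Inhibitor, 13 serial concentrations premixed with inorganic phosphate (K2HPO4/KH2PO4, pH 8.0, 1 mM final), then added and incubated 2 h at 37 °C. Precipitating top concentrations excluded. Read-out by P81/scintillation; mean of n = 3; EC50 and Hill coefficient by nonlinear regression.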

For assay [3], the target named is T1, HPr kinase/phosphorylase (Bacillus subtilis (strain 168), UniProt O34483).
T1 sequence (O34483 whole entry): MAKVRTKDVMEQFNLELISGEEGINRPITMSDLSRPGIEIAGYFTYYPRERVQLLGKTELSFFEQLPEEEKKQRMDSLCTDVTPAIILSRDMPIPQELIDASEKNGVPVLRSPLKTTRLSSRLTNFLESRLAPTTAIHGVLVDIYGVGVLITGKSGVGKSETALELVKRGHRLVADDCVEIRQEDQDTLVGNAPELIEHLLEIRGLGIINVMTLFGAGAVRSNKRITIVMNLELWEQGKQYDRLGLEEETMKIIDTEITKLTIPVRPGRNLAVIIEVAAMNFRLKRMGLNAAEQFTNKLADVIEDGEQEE
Description: Inhibition of histidine containing protein in kinase assay. The method in brief: (§3)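 B. subtilis HPrK/P(Trx-His6-S-tag) kinase, 100 nM, added last to start the reaction with 10 µM HPr(His)6 or Crh(His)6, 0.5 mM [γ-32P]ATP, 5 mM MgCl2, 2 mM FBP, 0.1% BSA, 50 mM Tris pH 8, 10% DMSO; 37 °C, 10 min. Read-out is P81 paper capture, H3PO4 washes and scintillation counting. Thirteen serial inhibitor concentrations, typically in triplicate; EC50 and Hill coefficient from nonlinear regression.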

For assay [4], the target named is T1, HPr kinase/phosphorylase. Description: Inhibition of histidine containing protein in kinase assay with ADP. The method in brief: as §1
In assay [5] the target is T1, HPr kinase/phosphorylase. Description: Inhibition of histidine containing protein in phosphatase assay. The essentials: as §2
The nature of assay [6]: Hill slope for the compound was measured for inhibition of histidine containing protein kinase assay. The essentials:
as §3

Assay [7] can be described thus: Hill slope for the compound was measured for inhibition of histidine containing protein kinase assay along with ADP. The method in brief: as §1
Assay [8] in a line: Hill slope for the compound was measured for inhibition of histidine containing protein phosphatase assay. The essentials:
as §2

A short description of assay [9]: Combined index for the compound to that of ADP in kinase assay against histidine containing protein. The essentials:
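B. subtilis HPrK/P(Trx-His6-S-tag), 100 nM, phosphorylating 10 µM HPr(His)6 or Crh(His)6; [γ-32P]ATP 0.5 mM, 50 mM Tris pH 8, 5 mM MgCl2, 2 mM FBP, 0.1% BSA, 37 °C, 10 min. Inhibitor and ADP co-varied at a constant ratio set by their separate EC50s; ≥13 conditions in triplicate. Chou-Talalay combination index computed at EC50.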

A short description of assay [10]: Combined index for the compound to that of ADP in kinase assay against Crh.
Assay [11] can be described thus: Hill slope for the compound was measured for inhibition of Crh kinase assay.
Assay [12] in a line: Hill slope for the compound was measured for inhibition of Crh phosphatase assay.
Assay [13] addresses HPr kinase/phosphorylase (Bacillus subtilis) (UniProt O34483). Description: Effective concentration for inhibition of HPr kinase/phosphorylase in kinase assay.
Assay [14] can be described thus: Hill slope for the compound was measured for inhibition of Crh kinase assay along with ADP.

As to `Nc1n(Cc2ccccc2)c2ccccc2[n+]1CCCCCCCCCCCC[n+]1c(N)n(Cc2ccccc2)c2ccccc21.Nc1ncnc2c1ncn2[C@@H]1O[C@H](COP(=O)(O)OP(=O)(O)O)[C@@H](O)[C@H]1O`, the EC50 (usually the concentration giving half of the maximal effect) in assay [1] is 12 µM; in assay [2], 14 µM; in assay [3], 10 µM; in assay [4], 5.2 µM; in assay [5], 16 µM; in assay [13], 21 µM. For the same compound, the Activity in assay [6] was determined as 1.8; in [7], 2.2; in assay [8] it was 2.1; in assay [11], 2.4; in [12] it was 1.7; in [14], 2.3. The CI in assay [9] is 1; in assay [10], 1.1.
